Results published in ChEMBL document CHEMBL1250476, “Synthesis and antifungal evaluation of novel triazole derivatives as inhibitors of cytochrome P450 14alpha-demethylase” (2010).
Values after ≈ are worked out from the molar mass of the structure shown.

Assays:
Assay type in all cases: functional
Kluyveromyces marxianus = assay: Antifungal activity against Candida kefyr by micro-broth dilution method
Summary of the method: (§1)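 MIC80 by broth microdilution in 96-well format following NCCLS. Compounds were dissolved in DMSO, serially diluted in growth medium, inoculated and incubated at 35 °C. The endpoint was the first well with about 80% growth reduction versus the drug-free well. Values are means of three replicate tests.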

Candida albicans [1] = assay: Antifungal activity against Candida albicans Y0109 after 24 hrs by micro-broth dilution method; details: Y0109, 24 h
Summary of the method: (§2)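 Broth microdilution per NCCLS on Candida albicans. Compounds were dissolved in DMSO, serially diluted in growth medium, inoculated and incubated at 35 °C. Growth was read at 24 h, and MIC80 was taken as the first well with about 80% growth reduction relative to the drug-free control. Values are the mean of three replicates.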

Cryptococcus neoformans = assay: Antifungal activity against Cryptococcus neoformans after 72 hrs by micro-broth dilution method
Summary of the method: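 Cryptococcus neoformans tested by NCCLS micro-broth dilution. Compounds were dissolved in DMSO, serially diluted in medium, inoculated and incubated at 35 °C. MIC80 was read at 72 h as the first well showing approximately 80% growth reduction compared with the drug-free well. Values are the mean of three replicate tests.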

Candida tropicalis = assay: Antifungal activity against Candida tropicalis by micro-broth dilution method; summary of the method: as §1
Trichophyton rubrum = assay: Antifungal activity against Trichophyton rubrum by micro-broth dilution method; summary of the method: as §1
Candida albicans [2] = assay: Antifungal activity against Candida albicans SC5314 after 24 hrs by micro-broth dilution method; details: SC5314, 24 h; summary of the method: as §2
Candida parapsilosis = assay: Antifungal activity against Candida parapsilosis by micro-broth dilution method; details: Lodderomyces parapsilosis; summary of the method: as §1
Aspergillus fumigatus = assay: Antifungal activity against Aspergillus fumigatus by micro-broth dilution method; summary of the method: as §1

Row | Compound | MIC (Kluyveromyces marxianus) | MIC (Candida albicans [1]) | MIC (Cryptococcus neoformans) | MIC (Candida tropicalis) | MIC (Trichophyton rubrum) | MIC (Candida albicans [2]) | MIC (Candida parapsilosis) | MIC (Aspergillus fumigatus)
1 | O=[N+]([O-])c1ccc(Cn2cc(CN(CC(O)(Cn3cncn3)c3ccc(F)cc3F)C3CC3)nn2)cc1 (centres undefined) | 0.0039 µg/mL (≈ 0.00764 µM) | 0.25 µg/mL (≈ 0.49 µM) | 16 µg/mL (≈ 31.3 µM) | 0.25 µg/mL (≈ 0.49 µM) | 0.5 µg/mL (≈ 0.979 µM) | < 0.125 µg/mL | 1 µg/mL (≈ 1.96 µM) | > 64 µg/mL
2 | N#Cc1ccccc1Cn1cc(CN(CC(O)(Cn2cncn2)c2ccc(F)cc2F)C2CC2)nn1 (centres undefined) | 1 µg/mL (≈ 2.04 µM) | 16 µg/mL (≈ 32.6 µM) | 64 µg/mL (≈ 130 µM) | 1 µg/mL (≈ 2.04 µM) | 2 µg/mL (≈ 4.08 µM) | 0.25 µg/mL (≈ 0.51 µM) | 2 µg/mL (≈ 4.08 µM) | > 64 µg/mL
3 | N#Cc1cccc(Cn2cc(CN(CC(O)(Cn3cncn3)c3ccc(F)cc3F)C3CC3)nn2)c1 (centres undefined) | 1 µg/mL (≈ 2.04 µM) | 4 µg/mL (≈ 8.15 µM) | 64 µg/mL (≈ 130 µM) | 1 µg/mL (≈ 2.04 µM) | 4 µg/mL (≈ 8.15 µM) | 4 µg/mL (≈ 8.15 µM) | 4 µg/mL (≈ 8.15 µM) | > 64 µg/mL
4 | N#Cc1ccc(Cn2cc(CN(CC(O)(Cn3cncn3)c3ccc(F)cc3F)C3CC3)nn2)cc1 (centres undefined) | 1 µg/mL (≈ 2.04 µM) | 0.0625 µg/mL (≈ 0.127 µM) | 64 µg/mL (≈ 130 µM) | 4 µg/mL (≈ 8.15 µM) | 4 µg/mL (≈ 8.15 µM) | 1 µg/mL (≈ 2.04 µM) | 4 µg/mL (≈ 8.15 µM) | > 64 µg/mL
5 | OC(CN(Cc1cn(Cc2c(Cl)cccc2Cl)nn1)C1CC1)(Cn1cncn1)c1ccc(F)cc1F (centres undefined) | 0.25 µg/mL (≈ 0.468 µM) | 0.0625 µg/mL (≈ 0.117 µM) | 64 µg/mL (≈ 120 µM) | 4 µg/mL (≈ 7.49 µM) | 1 µg/mL (≈ 1.87 µM) | 4 µg/mL (≈ 7.49 µM) | 4 µg/mL (≈ 7.49 µM) | > 64 µg/mL
6 | CCc1ccc(Cn2cc(CN(CC(O)(Cn3cncn3)c3ccc(F)cc3F)C3CC3)nn2)cc1 (centres undefined) | 0.25 µg/mL (≈ 0.507 µM) | 0.25 µg/mL (≈ 0.507 µM) | 1 µg/mL (≈ 2.03 µM) | 2 µg/mL (≈ 4.05 µM) | 2 µg/mL (≈ 4.05 µM) | 4 µg/mL (≈ 8.1 µM) | 4 µg/mL (≈ 8.1 µM) | > 64 µg/mL
7 | CC(C)(C)c1ccc(Cn2cc(CN(CC(O)(Cn3cncn3)c3ccc(F)cc3F)C3CC3)nn2)cc1 (centres undefined) | 1 µg/mL (≈ 1.92 µM) | < 0.125 µg/mL | 4 µg/mL (≈ 7.67 µM) | 16 µg/mL (≈ 30.7 µM) | 4 µg/mL (≈ 7.67 µM) | 0.0625 µg/mL (≈ 0.12 µM) | 0.25 µg/mL (≈ 0.479 µM) | > 64 µg/mL
8 | C[C@@H]1[C@H](O)[C@@H](C)/C=C/C=C/C=C/C=C/C=C/C=C/C=C/[C@H](O[C@@H]2O[C@H](C)[C@@H](O)[C@H](N)[C@@H]2O)C[C@@H]2O[C@](O)(C[C@@H](O)C[C@@H](O)[C@H](O)CC[C@@H](O)C[C@@H](O)CC(=O)O[C@H]1C)C[C@H](O)[C@H]2C(=O)O [AMPHOTERICIN B] | 0.25 µg/mL (≈ 0.271 µM) | 4 µg/mL (≈ 4.33 µM) | 4 µg/mL (≈ 4.33 µM) | 0.25 µg/mL (≈ 0.271 µM) | 1 µg/mL (≈ 1.08 µM) | 8 µg/mL (≈ 8.66 µM) | 0.125 µg/mL (≈ 0.135 µM) | 32 µg/mL (≈ 34.6 µM)
9 | OC(Cn1cncn1)(Cn1cncn1)c1ccc(F)cc1F [FLUCONAZOLE] | 1 µg/mL (≈ 3.27 µM) | 0.5 µg/mL (≈ 1.63 µM) | 8 µg/mL (≈ 26.1 µM) | < 0.125 µg/mL | < 0.125 µg/mL | 0.5 µg/mL (≈ 1.63 µM) | 2 µg/mL (≈ 6.53 µM) | > 64 µg/mL
10 | CCC(C)n1ncn(-c2ccc(N3CCN(c4ccc(OCC5COC(Cn6cncn6)(c6ccc(Cl)cc6Cl)O5)cc4)CC3)cc2)c1=O (centres undefined) [ITRACONAZOLE] | 0.0625 µg/mL (≈ 0.0886 µM) | 0.0625 µg/mL (≈ 0.0886 µM) | 0.125 µg/mL (≈ 0.177 µM) | < 0.0625 µg/mL | 0.0625 µg/mL (≈ 0.0886 µM) | < 0.0625 µg/mL | 0.0625 µg/mL (≈ 0.0886 µM) | 2 µg/mL (≈ 2.83 µM)
11 | CC(=O)N1CCN(c2ccc(OCC3COC(Cn4ccnc4)(c4ccc(Cl)cc4Cl)O3)cc2)CC1 (centres undefined) [KETOCONAZOLE] | 0.0625 µg/mL (≈ 0.118 µM) | < 0.125 µg/mL | 0.5 µg/mL (≈ 0.941 µM) | < 0.125 µg/mL | < 0.125 µg/mL | < 0.125 µg/mL | < 0.125 µg/mL | 0.125 µg/mL (≈ 0.235 µM)
12 | CN(C/C=C/C#CC(C)(C)C)Cc1cccc2ccccc12 [TERBINAFINE] | 0.0625 µg/mL (≈ 0.214 µM) | 2 µg/mL (≈ 6.86 µM) | 8 µg/mL (≈ 27.5 µM) | < 0.125 µg/mL | < 0.125 µg/mL | 16 µg/mL (≈ 54.9 µM) | < 0.125 µg/mL | 0.25 µg/mL (≈ 0.858 µM)
13 | C[C@@H](c1ncncc1F)[C@](O)(Cn1cncn1)c1ccc(F)cc1F [VORICONAZOLE] | 0.0039 µg/mL (≈ 0.0112 µM) | < 0.125 µg/mL | < 0.125 µg/mL | < 0.125 µg/mL | 0.25 µg/mL (≈ 0.716 µM) | 32 µg/mL (≈ 91.6 µM) | < 0.125 µg/mL | < 0.125 µg/mL
